Source: ChEMBL document CHEMBL3804828, “2,4,6-Triaminopyrimidine as a Novel Hinge Binder in a Series of PI3Kδ Selective Inhibitors” (J Med Chem, 2016)

How the values were obtained:
Rattus norvegicus [1] = experiment: Antiarthritis activity in collagen-induced Lewis rat arthritis model assessed as reduction of periosteal bone width administered bid through oral gavage for 7 days measured every day started on day 9 and continuing through day 16 of compound dosing; type: functional
How it was run: (§1)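 Female Lewis rats with established collagen-induced arthritis dosed orally by gavage twice daily for 7 days (study days 10–16) with vehicle, 0.34, 1.07, 4.6 or 10 mg/kg, or dexamethasone 0.03 mg/kg; right and left ankle diameters by caliper daily, days 9–16; ankle and knee sections graded 0–5 per histopathology parameter; p < 0.05 versus arthritis + vehicle.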

Rattus norvegicus [2] = experiment: Antiarthritis activity in collagen-induced Lewis rat arthritis model assessed as reduction in ankle swelling administered bid through oral gavage for 7 days measured every day started on day 9 and continuing through day 16 of compound dosing; type: functional, organism-based; how it was run: as §1
[3] = target: T1, Phosphatidylinositol 4,5-bisphosphate 3-kinase catalytic subunit delta isoform (Homo sapiens, UniProt O00329); experiment: Inhibition of PI3Kdelta in human whole blood assessed as basophil degranulation by measuring CD63 surface expression on CCR3 positive cells after 60 mins by flow cytometric analysis; type: tissue-based
T1 sequence (O00329 whole entry): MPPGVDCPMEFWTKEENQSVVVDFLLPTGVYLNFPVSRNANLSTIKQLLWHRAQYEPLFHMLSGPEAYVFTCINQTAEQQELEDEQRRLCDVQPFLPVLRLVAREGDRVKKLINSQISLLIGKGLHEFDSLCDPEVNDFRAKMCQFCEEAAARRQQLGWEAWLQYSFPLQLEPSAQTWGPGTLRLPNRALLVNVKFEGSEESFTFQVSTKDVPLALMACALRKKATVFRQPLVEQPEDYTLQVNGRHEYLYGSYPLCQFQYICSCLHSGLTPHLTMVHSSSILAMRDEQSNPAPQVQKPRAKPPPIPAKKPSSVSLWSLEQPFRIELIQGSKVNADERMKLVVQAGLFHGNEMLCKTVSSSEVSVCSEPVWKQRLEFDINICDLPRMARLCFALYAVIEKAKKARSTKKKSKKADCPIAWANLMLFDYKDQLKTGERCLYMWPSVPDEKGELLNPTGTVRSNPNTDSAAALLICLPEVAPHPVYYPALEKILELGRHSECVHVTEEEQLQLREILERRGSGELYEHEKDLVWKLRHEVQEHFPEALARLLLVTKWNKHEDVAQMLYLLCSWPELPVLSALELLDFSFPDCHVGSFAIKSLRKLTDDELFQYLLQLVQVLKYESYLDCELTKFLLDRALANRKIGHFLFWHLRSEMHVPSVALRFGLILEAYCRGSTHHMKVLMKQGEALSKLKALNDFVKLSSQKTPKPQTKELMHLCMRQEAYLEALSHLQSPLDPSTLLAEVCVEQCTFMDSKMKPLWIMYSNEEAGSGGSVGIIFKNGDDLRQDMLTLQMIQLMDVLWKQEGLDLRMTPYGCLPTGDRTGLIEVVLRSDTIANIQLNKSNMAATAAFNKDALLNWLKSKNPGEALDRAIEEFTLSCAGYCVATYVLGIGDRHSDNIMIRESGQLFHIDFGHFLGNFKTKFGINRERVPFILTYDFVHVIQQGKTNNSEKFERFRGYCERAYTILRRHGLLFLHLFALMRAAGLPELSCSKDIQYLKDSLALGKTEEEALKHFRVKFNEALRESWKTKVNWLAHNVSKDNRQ

[4] = Ratio of drug level in blood to plasma in Lewis rat; type: ADME, cell-free; settings: blood and plasma
Rattus norvegicus [5] = experiment: Antiarthritis activity in collagen-induced Lewis rat arthritis model assessed as reduction in cartilage damage administered bid through oral gavage for 7 days measured every day started on day 9 and continuing through day 16 of compound dosing; type: functional; how it was run: as §1
[6] = Volume of distribution at steady state in Lewis rat at 1 mg/kg, iv administered via infusion over 30 mins measured after 24 hrs by LC/MS/MS analysis; type: ADME, organism-based; settings: in vivo, read-out: Vdss
How it was run: (§2)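 Female Lewis rats, n=3 per route; 30-min iv infusion at 1 mg/kg and oral dose at 5 mg/kg, both in 30% PEG 400/70% water; plasma concentration-time profiles sampled to 24 h; values as mean ± SD.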

[7] = Tmax in Lewis rat at 1 mg/kg, iv administered via infusion over 30 mins or at 5 mg/kg, po administered via gavage by LC/MS/MS analysis; type: ADME, organism-based; settings: in vivo; how it was run: as §2
Homo sapiens = organism: Homo sapiens; experiment: Selectivity ratio of IC50 for human full length PI3Kalpha catalytic subunit/p85alpha to IC50 for human full length PI3Kdelta catalytic subunit/p85alpha
How it was run: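 Ratio calculated from the isoform-specific PI3K IC50 values, with enzyme assays run in quadruplicate.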

Rattus norvegicus [8] = experiment: In vivo inhibition of PI3Kdelta in collagen-induced Lewis rat arthritis model at 0.34 mg/kg administered bid through oral gavage at 2 to 12 hrs on 3rd and 7th day of compound dosing; type: functional
How it was run: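 Female Lewis rats with established collagen-induced arthritis got vehicle or drug by oral gavage twice daily for 7 days (study days 10–16). Blood was sampled at set times after dosing on days 3 and 7 for plasma drug levels. PI3Kδ inhibition was inferred from those levels against EC50/EC90 values from a rat whole-blood ex vivo anti-IgD (BCR)-stimulated B-cell activation assay.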

Rattus norvegicus [9] = experiment: Antiarthritis activity in collagen-induced Lewis rat arthritis model assessed as reduction in pannus formation at 1.07 mg/kg administered bid through oral gavage for 7 days measured every day started on day 9 and continuing through day 16 of compound dosing relative to vehicle-treated control; type: functional; set-up: scale not given: the % may be the effect or the level left; how it was run: as §1
[10] = Cmax in Lewis rat at 1 mg/kg, iv administered via infusion over 30 mins or at 5 mg/kg, po administered via gavage by LC/MS/MS analysis; type: ADME, organism-based; settings: in vivo; how it was run: as §2
[11] = Oral bioavailability in beagle dog at 5 mg/kg administered through gavage measured after 24 hrs by LC/MS/MS analysis; type: ADME, organism-based, Canis lupus familiaris; settings: in vivo
How it was run: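 Dogs, n=3 per route; iv dose 1 mg/kg in 5% ethanol/55% PEG 400/40% citrate buffer pH 2; oral dose 5 mg/kg in 15% Captisol (w/v) in water; plasma pharmacokinetics.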

EC50 [3]: 1 nM | blood plasma ratio [4]: 1.4 | Vd [6]: 2.6 L/kg | Tmax [7]: 1 h | Ratio IC50 (Homo sapiens): 1900 | Cmax [10]: 2830 nM | bioavailability [11]: 100%
SMILES: C[C@H](Nc1nc(N)nc(N)c1C#N)c1nc2cccc(F)c2c(=O)n1-c1cc(F)cc(F)c1
ED50 (Rattus norvegicus [1]): 1.5 mg/kg | Activity (Rattus norvegicus [2]): Dose-dependent effect | ED50 (Rattus norvegicus [5]): 1.5 mg/kg | inhibition in vivo at 0.34 mg/kg (Rattus norvegicus [8]): 25% | Activity (Rattus norvegicus [9]): 60%
